Results reported in ChEMBL document CHEMBL3414494 (Eur J Med Chem, 2015).
Activity calls are given as the source filed them. The calls are words filed in the database; no cut-off is given here.

Experiments:
SW-620 = test: Cytotoxicity against human SW620 cells assessed as growth inhibition after 72 hrs by MTT assay; assay type: functional, cell-based; settings: SW-620, 72 h
Outline: (§1)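 Cells were seeded at 2000–3000 per well and pre-incubated 24 h at 37 °C, 5% CO2. A concentration range of compound was then added for 72 h. MTT (5 mg/mL) was added for 3 h, the medium removed, and formazan dissolved in DMSO. Absorbance was read at 550 nm as the viable-cell measure.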

[1] = Cytotoxicity against human PANC1 cells assessed as growth inhibition after 72 hrs by MTT assay; assay type: functional, cell-based; settings: PANC-1, 72 h; outline: as §1
[2] = Cytotoxicity against human HCT116 cells assessed as growth inhibition after 72 hrs by MTT assay; assay type: functional, cell-based; settings: HCT-116, 72 h; outline: as §1
[3] = Cytotoxicity against human MKN45 cells assessed as growth inhibition after 72 hrs by MTT assay; assay type: functional, cell-based; settings: MKN-45, 72 h; outline: as §1
A549 = test: Cytotoxicity against human A549 cells assessed as growth inhibition after 72 hrs by MTT assay; assay type: functional, cell-based; settings: A549, 72 h
Outline: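 A549 human lung adenocarcinoma cells were seeded at 2000–3000 cells/well and held 24 h at 37 °C in 5% CO2. They were then exposed to a range of compound concentrations for 72 h at 37 °C. MTT (5 mg/mL stock) was added for 3 h, the medium was removed, formazan was dissolved in DMSO, and absorbance was read at 550 nm.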

[4] = Cell cycle arrest in human HCT116 cells assessed as accumulation at G2/M phase at 10 to 20 nM after 24 hrs by flow cytometric analysis; assay type: functional, cell-based; settings: HCT-116
Histone deacetylase 3 = Histone deacetylase 3 (Homo sapiens, UniProt O15379); test: Inhibition of recombinant human HDAC3 expressed in baculovirus infected insect High5 cells using Ac-Lys-Tyr-Lys (epsilon-acetyl)-AMC as substrate after 3 hrs by fluorescence assay
Sequence of Histone deacetylase 3 (O15379 whole entry): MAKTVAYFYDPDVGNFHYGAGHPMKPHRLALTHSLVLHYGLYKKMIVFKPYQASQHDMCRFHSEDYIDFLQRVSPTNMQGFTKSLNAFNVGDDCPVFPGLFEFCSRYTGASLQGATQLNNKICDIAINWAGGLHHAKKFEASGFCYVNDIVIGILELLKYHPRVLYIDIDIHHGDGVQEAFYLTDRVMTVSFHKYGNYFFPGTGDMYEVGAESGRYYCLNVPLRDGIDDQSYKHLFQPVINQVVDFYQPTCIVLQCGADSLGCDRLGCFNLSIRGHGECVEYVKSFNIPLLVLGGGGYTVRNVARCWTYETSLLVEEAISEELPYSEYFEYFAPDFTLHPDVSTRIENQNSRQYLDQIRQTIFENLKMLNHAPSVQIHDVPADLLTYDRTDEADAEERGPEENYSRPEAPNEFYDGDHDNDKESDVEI

HepG2 = test: Cytotoxicity against human HepG2 cells assessed as growth inhibition after 72 hrs by MTT assay; assay type: functional, cell-based; settings: HepG2, 72 h; outline: as §1
[5] = Cytotoxicity against human MHCC97H cells assessed as growth inhibition after 72 hrs by MTT assay; assay type: functional, cell-based; outline: as §1
[6] = Cytotoxicity against human SNU16 cells assessed as growth inhibition after 72 hrs by MTT assay; assay type: functional, cell-based; settings: SNU-16, 72 h; outline: as §1
[7] = Cytotoxicity against human SNU5 cells assessed as growth inhibition after 72 hrs by MTT assay; assay type: functional, cell-based; settings: SNU-5, 72 h; outline: as §1
Histone deacetylase 1 = Histone deacetylase 1 (Homo sapiens, UniProt Q13547); test: Inhibition of recombinant human HDAC1 expressed in baculovirus infected insect High5 cells using Ac-Lys-Tyr-Lys (epsilon-acetyl)-AMC as substrate after 24 hrs by fluorescence assay
Sequence of Histone deacetylase 1 (Q13547 whole entry): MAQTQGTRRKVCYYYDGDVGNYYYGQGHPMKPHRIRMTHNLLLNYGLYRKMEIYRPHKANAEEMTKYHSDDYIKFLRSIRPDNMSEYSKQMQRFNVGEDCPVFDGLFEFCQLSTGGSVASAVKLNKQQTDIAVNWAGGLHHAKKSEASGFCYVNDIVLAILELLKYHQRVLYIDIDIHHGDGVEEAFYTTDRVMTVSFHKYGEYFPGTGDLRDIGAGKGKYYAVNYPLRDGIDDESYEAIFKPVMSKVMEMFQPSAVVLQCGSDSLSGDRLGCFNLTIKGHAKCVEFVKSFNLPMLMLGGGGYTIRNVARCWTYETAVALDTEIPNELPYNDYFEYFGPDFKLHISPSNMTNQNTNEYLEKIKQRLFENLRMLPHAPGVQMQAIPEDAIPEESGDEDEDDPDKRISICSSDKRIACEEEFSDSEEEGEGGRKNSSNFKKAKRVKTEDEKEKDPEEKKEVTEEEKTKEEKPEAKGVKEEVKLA

SJSA-1 = test: Cytotoxicity against human SJSA1 cells assessed as growth inhibition after 72 hrs by MTT assay; assay type: functional, cell-based; settings: SJSA-1, 72 h; outline: as §1
Histone deacetylase 2 = Histone deacetylase 2 (Homo sapiens, UniProt Q92769); test: Inhibition of recombinant human HDAC2 expressed in baculovirus infected insect High5 cells using Ac-Lys-Tyr-Lys (epsilon-acetyl)-AMC as substrate after 24 hrs by fluorescence assay
Sequence of Histone deacetylase 2 (Q92769 whole entry): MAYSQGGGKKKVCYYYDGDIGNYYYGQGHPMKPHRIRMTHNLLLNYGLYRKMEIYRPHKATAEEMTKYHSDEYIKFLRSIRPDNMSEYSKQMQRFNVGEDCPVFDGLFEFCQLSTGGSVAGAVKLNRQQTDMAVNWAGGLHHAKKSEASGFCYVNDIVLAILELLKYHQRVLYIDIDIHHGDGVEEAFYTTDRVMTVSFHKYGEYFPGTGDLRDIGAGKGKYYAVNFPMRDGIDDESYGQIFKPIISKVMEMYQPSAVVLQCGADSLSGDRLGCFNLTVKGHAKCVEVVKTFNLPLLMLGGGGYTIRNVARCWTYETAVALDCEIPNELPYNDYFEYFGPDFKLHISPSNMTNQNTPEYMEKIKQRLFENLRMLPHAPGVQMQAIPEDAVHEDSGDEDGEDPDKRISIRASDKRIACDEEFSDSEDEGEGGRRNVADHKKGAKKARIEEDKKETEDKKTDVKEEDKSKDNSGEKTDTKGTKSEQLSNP

[8] = Cytotoxicity against human Hep3B cells assessed as growth inhibition after 72 hrs by MTT assay; assay type: functional, cell-based, Hep 3B2; outline: as §1
Tubulin (Homo sapiens) = Tubulin (Homo sapiens) (UniProt P68371+Q9H4B7+P0DPH7+P68366+Q13509+Q71U36+P04350+Q3ZCM7+P07437+P68363+Q9BQE3+Q6PEY2+Q13885+Q9BVA1+Q9BUF5); test: Inhibition of tubulin (unknown origin) polymerization at 10 uM; assay type: protein-complex assay

Structure (SMILES) | IC50 (SW-620) [nM] | IC50 [1] [nM] | IC50 [2] [nM] | IC50 [3] [nM] | IC50 (A549) [nM] | Activity [4] | IC50 (Histone deacetylase 3) [nM] | IC50 (HepG2) [nM] | IC50 [5] [nM] | IC50 [6] [nM] | IC50 [7] [nM] | IC50 (Histone deacetylase 1) [nM] | IC50 (SJSA-1) [nM] | IC50 (Histone deacetylase 2) [nM] | IC50 [8] [nM] | inhibition (Tubulin (Homo sapiens))
COc1cc2c(c(OC)c1OC)-c1ccc(OC)c(=O)cc1[C@@H](NC(C)=O)CC2 [COLCHICINE] | 5 | 21 | 40 | 2 | 105 | Active | > 50100 | 27 | 110 | 5 | 34 | > 50100 | 8 | > 50100 | 14 | 
Nc1ccccc1NC(=O)c1ccc(CNc2nccc(-c3cccnc3)n2)cc1 [MOCETINOSTAT] | 419 | 26800 | 396 | 610 | 2080 |  |  | 876 | 4560 | 142 | 1010 |  | 3620 |  | 823 | 
COc1cc2c(c(OC)c1OC)-c1ccc(OC)c(=O)cc1[C@@H](NCc1ccc(C(=O)Nc3ccccc3N)cc1)CC2 | 2 | 5 | 5 | 2 | 106 | Active | 11200 | 14 | 43 | 2 | 14 | 12500 | 9 | 6730 | 5 | Active
COc1cc2c(c(OC)c1OC)-c1ccc(OC)c(=O)cc1[C@@H](NCc1ccc(C(=O)Nc3cc(-c4cccs4)ccc3N)cc1)CC2 |  |  |  |  | 1040 |  | 1470 |  |  |  |  | 3320 |  | 270 |  | 
COc1cc2c(c(OC)c1OC)-c1ccc(OC)c(=O)cc1[C@@H](NCc1cccc(C(=O)Nc3cc(-c4cccs4)ccc3N)c1)CC2 |  |  |  |  | 393 |  | 19700 |  |  |  |  | 25500 |  | 5410 |  | 
COc1cc2c(c(OC)c1OC)-c1ccc(OC)c(=O)cc1[C@@H](NC(=O)c1cccc(C(=O)Nc3cc(-c4cccs4)ccc3N)c1)CC2 | 4 | 19 | 39 | 2 | 2790 | Active | 1490 | 20 | 339 | 5 | 119 | 1500 | 27 | 190 | 10 | Active
COc1cc2c(c(OC)c1OC)-c1ccc(OC)c(=O)cc1[C@@H](NCc1cccc(C(=O)Nc3ccccc3N)c1)CC2 |  |  |  |  | 354 |  | > 34400 |  |  |  |  | > 34400 |  | > 34400 |  | Active
COc1cc2c(c(OC)c1OC)-c1ccc(OC)c(=O)cc1[C@@H](NC(=O)c1ccc(C(=O)Nc3ccccc3N)cc1)CC2 |  |  |  |  | 1620 |  | 12100 |  |  |  |  | 15900 |  | 10400 |  | 
COc1cc2c(c(OC)c1OC)-c1ccc(OC)c(=O)cc1[C@@H](NC(=O)c1ccc(C(=O)Nc3cc(-c4cccs4)ccc3N)cc1)CC2 |  |  |  |  | 740 |  | 1970 |  |  |  |  | 2240 |  | 380 |  | 
COc1cc2c(c(OC)c1OC)-c1ccc(OC)c(=O)cc1[C@@H](NC(=O)c1cccc(C(=O)Nc3ccccc3N)c1)CC2 |  |  |  |  | 3430 |  | 10800 |  |  |  |  | 9620 |  | 4910 |  | 
